According to ChEMBL document CHEMBL4513216, “Probing the Open Global Health Chemical Diversity Library for Multistage-Active Starting Points for Next-Generation Antimalarials” (ACS Infect Dis, 2020):

Assay: Toxicity liver stage against HepG2, at 10uM
Type: cell-based
Set-up: test concentration 10 uM, cell line HepG2-A16-CD81EGFP
Conditions: human, HepG2-A16-CD81EGFP cells; read-out: INHIBITION
Method in brief: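 Uninfected HepG2-A16-CD81EGFP cells, 3 × 10^3 per well, 1536-well, plated on prespotted compound at 10 μM final, parasite-free screening media added to match infected plates; puromycin 10 μM positive, DMSO 0.5% negative; run in parallel with 48 h PbLuc assay at 37 °C, 5% CO2; viability by CellTiter-Glo luminescence, normalized to controls.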

| SMILES | cytotoxicity at 10 µM [%] |
| --- | --- |
| O=C(NC[C@H]1OC[C@@H](N(CC2CC2)CC2CC2)[C@@H]1O)Nc1ccccc1 | -2.62 |
| COCCO[C@H]1COCCN(Cc2ccc(OC)cc2)C1 | 9.71 |
| CC(=O)N1CCC(N2CCOC[C@H]2c2nc(-c3ccncc3)c[nH]2)CC1 | 1.58 |
| CCOC(=O)[C@H]1[C@@H](O)C(=O)N(C)C12CCN(C(=O)CC1CCCC1)CC2 | -1 |
| CC(C)NC(=O)CN1CCCNCC1 | -0.616 |
| Cc1ccc(C(=O)Nc2nnc(C3CC3)s2)c(-n2cnnn2)c1C | 12.3 |
| O=C(CSC1=NS(=O)(=O)c2cc(F)ccc2N1)Nc1ccc(Cl)cc1 | 8.93 |
| COC1(CNC(=O)CCCc2ccccc2)CCSC1 (stereo not given) | 4.68 |
| O=C(NCCn1nc(-n2cncn2)ccc1=O)c1ccccc1Br | -2.02 |
| Cc1cccc(CN2CCC3(CCC(C(=O)N(C)C)O3)CC2)n1 (stereo not given) | 3.14 |
| COc1cc(OC)cc(C2SCC(=O)Nc3ccsc32)c1 (stereo not given) | -1.16 |
| CCOC(=O)c1s/c(=N\C(=O)COc2cnc(C)cc2O)[nH]c1C | 5.56 |
| COc1ccc(C)cc1-c1[nH]c2ccccc2c1C(=O)O | 0.806 |
| COc1cc(C2CC(=O)Oc3cc(C)[nH]c(=O)c32)ccc1OC(F)F (stereo not given) | 7.34 |
| CNc1nc2c(s1)C(c1c(F)cccc1Cl)CC(=O)N2 (stereo not given) | -14.7 |
| CCC(C)c1noc(C2CCN(C(=O)c3cccnc3)CC2)n1 (stereo not given) | -10.7 |
| CC(C)(C)C(=O)N1CCCC1c1cc(CO)[nH]n1 (stereo not given) | 1.61 |
| CCS(=O)(=O)N1C[C@@H](c2cc(O)nc(C)n2)[C@H](c2ccccc2F)C1 | 7.17 |
| CC(=O)N1CCC1c1cc(N2CC(O)C2)nc(C)n1 (stereo not given) | 5.76 |
| O=C1CN(C(=O)C2CN(c3cccc(Cl)c3)CCO2)CCN1 (stereo not given) | -1.77 |
| O=C1NC2(CCN(CC(=O)N3CCOCC3)CC2)Nc2ccccc21 | -1.71 |
| COCCC(=O)N1C[C@@H](c2cccc(OC)c2)[C@@]2(CCCCC(=O)N2)C1 | 9.47 |

| SMILES | cytotoxicity at 10 µM [%] |
| --- | --- |
| CCCn1cc(S(=O)(=O)N(C)Cc2nonc2C)c(C)n1 | 12.7 |
| CC(=O)N1C[C@H]2CCCN(S(=O)(=O)c3ccc(Cl)s3)[C@H]2C1 | -2.32 |
| Cc1n[nH]c(C)c1CCC(=O)NCC1(O)CCN(c2ccccn2)C1 (stereo not given) | -1.08 |
| c1ccc2ncc(CC3CNCCOC3)cc2c1 (stereo not given) | -3.93 |
| COc1ncc(CN2CCCC2c2[nH]ncc2C(=O)N(C)C)cn1 (stereo not given) | -0.116 |
| CNC(=O)C1(C)CN(Cc2cn(C)c3ccc(F)cc23)CCO1 (stereo not given) | 0.187 |
| O=C(NCCc1ccccc1)C1CCN(C(=O)Cn2cncn2)C1 (stereo not given) | 2.55 |
| Cn1cc(C(=O)N2CCCC(Cc3cncc4ccccc34)C2)cn1 (stereo not given) | -13.2 |
| O=C(O)COCC(=O)NC1CC2(CCCCC2)Oc2ccccc21 (stereo not given) | -28.5 |
| CNC(=O)C1(c2cnccn2)CCCN1C(=O)c1ccc(F)cc1 (stereo not given) | 0.918 |
| CC(C)(C)c1nnc(NCc2ccc(F)cc2)o1 | 6.88 |
| CCn1cnnc1CNC(=O)NCC(O)c1ccc(OC)cc1 (stereo not given) | 5.66 |
| Cc1ccc(S(N)(=O)=O)cc1C(=O)NC1CCCN(C)C1 (stereo not given) | -1.96 |
| COC(=O)c1ccc(S(=O)(=O)N2CCCn3ncnc32)s1 | 19.8 |
| CC1CCN(c2ccc(C(=O)N3CCCC3c3nncn3C)cn2)CC1 (stereo not given) | -1.88 |
| COc1ccc(Cl)cc1CCNC(=O)NCc1noc(C)n1 | -4.76 |
| Cc1cc(C2CCCN(C(=O)COc3cccc(F)c3)C2)n[nH]1 (stereo not given) | 5.95 |
| NC(=O)C1CCN(C(=O)CSC2CCCc3ccccc32)CC1 (stereo not given) | 1.4 |
| CC(CS(C)(=O)=O)N(C(=O)Nc1cc(F)ccc1Cl)C1CC1 (stereo not given) | -4.15 |
| CNC(=O)C1CCCCN1C(=O)c1cn(CCOC)c2ccccc12 (stereo not given) | -0.408 |
| CC(C(=O)N1CCN(C(=O)c2ccc(F)cc2)CC1)n1ccnc1 (stereo not given) | -2.2 |
| CCOc1cncc(N2CCN(c3ccccc3F)CC2)n1 | -0.0195 |

| SMILES | cytotoxicity at 10 µM [%] |
| --- | --- |
| CC(O)CNCc1c[nH]nc1-c1cc2ccccc2o1 (stereo not given) | 0.788 |
| COc1ccc(S(=O)(=O)NCCC(=O)NCc2ccoc2)cc1OC | 10.8 |
| Cc1ccc(C2COCCN2C(=O)c2ccsc2)o1 (stereo not given) | -2.55 |
| Cc1c(CC(=O)N2CCSCC2)nnn1-c1cccc(Cl)c1 | -3.89 |
| CC(C)CN1CCN(C(=O)c2cc(=O)c3ccccc3[nH]2)CC1 | -4.92 |
| COc1cc(F)ccc1N(C)Cc1cccnc1 | -3.47 |
| Cc1cc(NCC2CC(=O)Nc3ccccc32)nc(C)n1 (stereo not given) | 0.344 |
| CC(NC(=O)Cn1cc(C(N)=O)c(-c2ccccc2)n1)C1CC1 (stereo not given) | -7.9 |
| Cc1cc(OC(F)F)c(C(=O)N2CC[C@H](O)C2)s1 | 9.67 |
| Cc1cc(Br)ccc1C(=O)Nc1c(C(N)=O)n[nH]c1C | -2.58 |
| Cc1ccccc1C(CC(=O)N1CCc2sccc2C1)NC(N)=O (stereo not given) | 0.0773 |
| Cc1nc2c(s1)C(N(C)C(=O)NCCCC(C)(C)CO)CCC2 (stereo not given) | -3.43 |
| O=C(CCOCC(F)(F)F)NS(=O)(=O)c1cccnc1 | 0.946 |
| COCCN1CCC(CNC(=O)C2(S(C)(=O)=O)CCCC2)CC1 | -9.61 |
| CC(C)(C)C(=O)NS(=O)(=O)c1ccc(C#N)c(C(F)(F)F)c1 | 1.38 |
| c1ccc(NCc2ccsc2)c(Cn2cncn2)c1 | 1.42 |
| CCCc1nc(C[S+]([O-])Cc2cn3cccc(C)c3n2)no1 (stereo not given) | 2.48 |
| Cc1ccc(CNC2CCN(CCc3ccncc3)CC2)s1 | -13.9 |
| CC(Sc1nnnn1C1CCOCC1)C(=O)NC1CCCCC1 (stereo not given) | 18.3 |
| CCS(=O)(=O)N1CCc2c(cccc2NC(=O)NCCOC)C1 | 2.17 |
| Cc1nc(CN2CCCC(N(C)CCc3cccs3)C2)no1 (stereo not given) | -21.8 |
| O=C1[C@H]2CN(S(=O)(=O)C3CC3)C[C@H]2CN1CC1CC1 | 1.8 |

| SMILES | cytotoxicity at 10 µM [%] |
| --- | --- |
| CO[C@H]1CCN(C(=O)Cc2ccccn2)[C@H]1Cc1ccncc1 | 2.26 |
| CCC[C@@H]1CN(S(=O)(=O)c2ccc3[nH]c(=O)[nH]c3c2)C[C@H]1NC(C)=O | -7.19 |
| Cc1cc2ccccc2n1CCC(=O)NCCN(C)S(C)(=O)=O | 5.56 |
| Cc1cc2c(=O)n(CCOCCO)cnc2s1 | 8.72 |
| Cc1nc(-c2cccc(N3CCC(NC4CCSC4)CC3)c2)cs1 (stereo not given) | 2.86 |
| CCCC(=O)N1CCC(N2CC[C@@](O)(CCOC)[C@H](C)C2)CC1 | -3.58 |
| CCn1c(Cn2cncn2)nnc1C1CCN(Cc2ccccn2)CC1 | 9.78 |
| CCCc1n[nH]c(=O)n1[C@@H](CC)c1ccccc1 | -5.22 |
| CN(C)Cc1nnc(C(=O)N(C)Cc2ccc(C(F)(F)F)cc2)o1 | -6.72 |
| CC(CN1CC[C@@H]2CCCC[C@@H]2C1)n1cnc2ccccc21 (stereo not given in full) | 7.16 |
| CCOC(=O)N1CCN(C(=O)C(C)n2ccnc2C(C)C)CC1 (stereo not given) | -9.28 |
| COc1ccc(CN2C[C@@H](CN(C)C)[C@@H](CO)C2)cc1OC | -1.19 |
| CCCc1cncnc1N1CCC2(CCC(=O)N(C3CCCC3)C2)CC1 | 2.61 |
| Cc1ccc(C2(CN3CCCC3)CCNCC2)nc1 | -12.8 |
| COc1cc2nc3n(c(=O)c2cc1OC)CCN(C)CC3 | 2.39 |
| CCOCC(O)CN1CCN(C(=O)c2cc(F)cc(F)c2)CC1 (stereo not given) | 8.1 |
| Cc1ccc(CC(=O)N2CCCC(c3nccs3)C2)cn1 (stereo not given) | -2.01 |
| Cc1ccc(N(CCC#N)C(=O)CN2CCCC2c2ccsc2)cc1 (stereo not given) | -9.01 |
| CC(C)NC(=O)NCc1ccc(C(=O)NC(C)Cn2cccn2)cc1 (stereo not given) | -1.46 |
| O=C(CCn1cncn1)NCC(c1ccco1)N1CCCCC1 (stereo not given) | -2.97 |
| O=C(c1cc(F)ccc1F)C1CCN(C(=O)c2cnccn2)CC1 | -27.2 |
| CNc1cc2c(nn1)CCN(C(=O)c1coc(Br)c1)C2 | -13.6 |

| SMILES | cytotoxicity at 10 µM [%] |
| --- | --- |
| COc1c(CNCC(O)c2ccccc2)c(C(C)C)nn1C (stereo not given) | -16.5 |
| Cc1cc(NC(=O)CN2CCn3c(nnc3C3CC3)C2)no1 | -7.32 |
| Cc1n[nH]c(=O)c2c(NC(=O)CN3CCC(C)CC3)oc(C)c12 | -1.5 |
| Cc1ncc2c(n1)CN(CCCc1nc3ccccc3o1)CC2 | 6.81 |
| O=C(c1cccc(CNCC2CNc3ccnn3C2)c1)N1CCCC1 (stereo not given) | 6.26 |
| CCn1cc(NC(=O)NCC(O)CN2CCCCC2)cn1 (stereo not given) | 3.75 |
| O=C(Nc1cccnc1)[C@H]1C[C@H]2OCC[C@H]2N(C(=O)c2ccsc2)C1 | -1.24 |
| Cc1ccc(CN2CCC3(CC2)NC(=O)CC3c2ccccc2)s1 (stereo not given) | -1.39 |
| CC(=O)N1CCN(Cc2ccc(C)o2)CC2(CC(=O)N(C)C2)C1 (stereo not given) | -2.01 |
| Fc1ccc(CN2CCC(c3n[nH]c4ncccc34)CC2)cc1F | 9.12 |
| CN1CCc2c(C#N)c(NCCCN3CCOCC3)n3cnnc3c2C1 | -7.14 |
| O=C1[C@H]2CN(Cc3ccoc3)C[C@H]2CN1CCN1CCCC1 | 1.05 |
| Cc1ccc(CN2CCc3nnc(CN4CCCC4=O)n3CC2)o1 | -4.28 |
| CC(C)CN1CC[C@@H]2[C@@H]1CCN2C(=O)N(C)C | -0.88 |
| CC1c2ncc(CNC(=O)C3CC3)n2CCN1CC1CCC1 (stereo not given) | -3.15 |
| CS(=O)(=O)N1CCOCC2(CN(Cc3ccco3)CCO2)C1 (stereo not given) | -5.04 |
| Cc1ccc(N2CC[C@H]3O[C@@H](C(=O)N4CCCCO4)CC[C@H]32)nn1 | 5.37 |
| CCS(=O)(=O)N1CCc2onc(COc3ccccn3)c2C1 | -4.72 |
| O=C(C1=CCCCC1)N1CCC2(CC1)COC(COc1ccccn1)C2 (stereo not given) | -1.88 |
| O=C(NCCn1nc(C2CCNC2)c2cccnc21)c1ccccn1 (stereo not given) | -25.7 |
| COc1ccc(-n2cc3[nH]c(=O)[nH]n3c2=O)cc1 | -0.106 |
| Cn1cc(C(=O)N2C[C@H]3CC(Oc4ccccc4)C[C@H]3C2)cn1 (stereo not given in full) | 3.6 |
